Reference: ChEMBL document CHEMBL1123629, “Resolution, absolute configuration, and cholinergic enantioselectivity of (-)- and (+)-c-2-methyl-r-5-[(dimethylamino)methyl]-1,3-oxathiolane t-3-oxide methiodide and related sulfones” (1987)

Experiments:
[1] = Equipotent molar ratio(EPMR) between the ED50 of compound and ED50 of carbachol calculated on frog rectus abdominis; assay type: functional, Rectus abdominis muscle
Method in brief: (§1)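 ED50 for test agonist and for carbachol (reference) were obtained by regressing the angular transform of fractional contractile effect against log agonist concentration. Potency is expressed as the equipotent molar ratio, ED50 test/ED50 carbachol. Values below 1 indicate greater potency than carbachol.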

Cavia porcellus = species: Cavia porcellus; assay: Muscarinic activity on guinea pig ileum; assay type: functional
[2] = Equipotent molar ratio(EPMR) between the ED50 of compound and ED50 of carbachol calculated on guinea pig ileum; assay type: functional; method in brief: as §1
[3] = Nicotinic activity on frog rectus abdominis; assay type: functional, Rectus abdominis muscle
[4] = Muscarinic selectivity is reported as the ED50 ratio (ED50 Nicotinic / ED50 Muscarinic); assay type: functional
Method in brief: (§2)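 Selectivity is computed from nicotinic (frog rectus abdominis) and muscarinic (guinea pig ileum) data as ED50(N)/ED50(M) and as EPMR(N)/EPMR(M). Each ED50 comes from regressing the angular transform of fractional effect on log agonist concentration, with carbachol as the reference.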

[5] = Muscarinic selectivity is reported as the EPMR ratio (EPMR Nicotinic/ EPMR Muscarinic); assay type: functional; method in brief: as §2
[6] = Eudismic ratio was determined in guinea pig ileum; assay type: functional
[7] = Eudismic ratio was determined in frog rectus abdominis; assay type: functional, Rectus abdominis muscle

Compound	EPMR [1]	ED50 (Cavia porcellus)	EPMR [2]	ED50 [3]	Selectivity [4]	Selectivity [5]	Eudismic ratio [6]	Eudismic ratio [7]
C[C@@H]1O[C@H](C[N+](C)(C)C)CS1(=O)=O.[I-] (racemic)	15	0.000264 nM	281					
C[C@H]1O[C@@H](C[N+](C)(C)C)C[S+]1[O-].[I-] (mixture of isomers)	45	12.2 nM	1.3	2300 nM				
C[N+](C)(C)CCOC(N)=O.[Cl-] [CARBACHOL]	1	94 nM	1	5100 nM				
C[C@@H]1O[C@H](C[N+](C)(C)C)CS1(=O)=O (racemic)					3	0.05		
C[C@H]1O[C@H](C[N+](C)(C)C)C[S+]1[O-].[I-] (mixture of isomers)	41	19.6 nM	209	2100 nM				
C[C@@H]1O[C@H](C[N+](C)(C)C)CS1(=O)=O					24	0.5		
C[C@@H]1O[C@H](C[N+](C)(C)C)CS1(=O)=O.[I-]	76	0.000158 nM	168					
C[C@H]1O[C@@H](C[N+](C)(C)C)CS1(=O)=O.[I-]	6.5		170	0.033 nM	2.1	0.04	1	12
C[C@@H]1O[C@H](C[N+](C)(C)C)C[C@H]1O (racemic) [MUSCARINE]	>95	79.4 nM	0.8	> 500				
